Laboratory results: ChEMBL document CHEMBL1122405, “Structure--activity relationships for and potentiation of the antimitogenic activity of 2-5A core derived from 2-5A, a mediator of interferon action” (J Med Chem, 1983)

Experiments:
Type in all cases: functional
[1] = system: Nucleic Acid; experiment: Percent inhibition of DNA synthesis ([Me-3H] thymidine incorporation) at 50 uM concentration
Method in brief: (§1)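 Balb/c 3T3 cells were grown to confluence in Eagle's MEM with 10% fetal calf serum. They were synchronized in serum-free medium containing 10% spent medium, then stimulated with fresh medium plus 10% FCS, with or without oligonucleotide at a final 5 or 50 μM. At set intervals, duplicate cultures were pulsed 1 h with [3H]thymidine (40 Ci/mmol) and TCA-insoluble cpm counted. % inhibition = 100[1 − treated/control], using cpm summed over the control peak DNA-synthesis period (e.g. 15–16, 17–18, 19–20 h).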

[2] = Percent inhibition of protein synthesis ([35S]methionine incorporation) at 50 uM concentration
Method in brief: (§2)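 Confluent Balb/c 3T3 cells were synchronized in methionine-free, serum-free medium containing 10% spent medium. They were then stimulated with fresh methionine-free medium plus 10% fetal calf serum, with or without oligonucleotide at a final 5 or 50 μM. At set intervals, duplicate cultures were pulse-labeled 1 h with [35S]methionine (147 mCi/mmol) and TCA-insoluble cpm measured. % inhibition = 100[1 − treated cpm/untreated cpm].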

[3] = Percent inhibition of protein synthesis ([35S]methionine incorporation) at 5 uM concentration; method in brief: as §2
[4] = system: Nucleic Acid; experiment: Percent inhibition of DNA synthesis ([Me-3H] thymidine incorporation) at 5 uM concentration; method in brief: as §1

Row | Compound | inhibition [1] [%] | inhibition [2] [%] | inhibition [3] [%] | inhibition [4] [%]
1 | Nc1ncnc2c1ncn2[C@@H]1O[C@H](COP(=O)(O)O[C@@H]2[C@H](O)[C@@H](COP(=O)(O)O[C@@H]3[C@H](O)[C@@H](COP(=O)(O)OP(=O)(O)OP(=O)(O)O)O[C@H]3n3cnc4c(N)ncnc43)O[C@H]2n2cnc3c(N)ncnc32)[C@@H](O)[C@H]1O | 27 | 21 | 11 | 11
2 | Nc1ncnc2c1ncn2[C@@H]1O[C@H](COP(=O)(O)O[C@@H]2[C@H](O)[C@@H](COP(=O)(O)O[C@@H]3[C@H](O)[C@@H](CO)O[C@H]3n3cnc4c(N)ncnc43)O[C@H]2n2cnc3c(N)ncnc32)[C@@H](O)[C@H]1O | 48 | 14 | 0 | 14
3 | Nc1ncnc2c1ncn2[C@@H]1O[C@H](COP(=O)(O)O[C@@H]2[C@H](O)[C@@H](COP(=O)(O)O[C@@H]3[C@H](O)[C@@H](COP(=O)(O)O)O[C@H]3n3cnc4c(N)ncnc43)O[C@H]2n2cnc3c(N)ncnc32)[C@@H](O)[C@H]1O | 54 | 33 | 0 | 15
